Compounds with a hit are over-represented: about 2.3% of the library has one in this group of screens.
TRPC4 potent: allosteric potentiators of mouse TRPC4 channel; Q9QUQ5; 310,000 compounds, 0.42% hits; HEK293 TRPC4beta/mu-opioid, DAMGO EC20, Fluo-4 Ca2+ flux; stronger effect = higher value; B-score at 10 µM; AID 2227;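 active = B-score of calcium response area above 5 SD of library B-scores, with initial fluorescence ratio within 5 SD of library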;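 note: B-score of integrated fluorescence ratio over time as area under calcium response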
TRPC6 inh: blocks the mouse TRPC6 cation channel; Q61143; HEK293-TRPC6, membrane potential dye, ACh-evoked depolarization; stronger effect = lower value; B-score at 10 µM; 310,000 compounds, 1.1% hits; AID 2553;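 active = B-score under library mean minus 3 SD, initial fluorescence not abnormally high, positive integrated signal ratio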;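 note: B-score derived from integrated fluorescence ratio over the kinetic read; more negative B-score means stronger inhibition of depolarization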
Target sequence (Q61143 whole entry, looked up): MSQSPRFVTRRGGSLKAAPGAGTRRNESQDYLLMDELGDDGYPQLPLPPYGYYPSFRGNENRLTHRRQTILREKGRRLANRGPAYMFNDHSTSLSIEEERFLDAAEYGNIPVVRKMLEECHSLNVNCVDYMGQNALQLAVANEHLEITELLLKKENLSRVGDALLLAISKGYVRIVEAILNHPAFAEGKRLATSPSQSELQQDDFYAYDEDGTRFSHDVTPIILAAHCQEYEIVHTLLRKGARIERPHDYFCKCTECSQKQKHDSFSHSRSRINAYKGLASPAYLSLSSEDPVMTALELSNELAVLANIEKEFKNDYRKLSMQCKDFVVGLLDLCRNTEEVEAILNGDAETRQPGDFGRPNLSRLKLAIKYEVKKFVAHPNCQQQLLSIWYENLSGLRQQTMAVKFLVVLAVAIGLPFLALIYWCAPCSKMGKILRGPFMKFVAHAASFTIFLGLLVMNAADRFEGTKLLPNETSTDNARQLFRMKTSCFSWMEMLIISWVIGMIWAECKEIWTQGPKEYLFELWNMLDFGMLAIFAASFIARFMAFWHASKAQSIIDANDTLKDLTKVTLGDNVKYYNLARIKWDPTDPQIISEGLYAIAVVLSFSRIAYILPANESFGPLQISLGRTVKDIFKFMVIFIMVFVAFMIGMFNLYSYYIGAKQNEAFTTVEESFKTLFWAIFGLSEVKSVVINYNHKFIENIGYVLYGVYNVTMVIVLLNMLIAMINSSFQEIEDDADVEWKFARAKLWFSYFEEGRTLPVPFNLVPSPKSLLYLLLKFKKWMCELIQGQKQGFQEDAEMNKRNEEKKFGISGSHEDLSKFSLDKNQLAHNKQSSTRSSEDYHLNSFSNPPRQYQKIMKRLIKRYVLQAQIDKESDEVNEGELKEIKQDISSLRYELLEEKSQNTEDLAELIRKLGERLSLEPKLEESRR
FID counter: counter-screen for HCV NS3 helicase inhibitors: DNA intercalator displacement; DNA fluorescent intercalator displacement, fluorescence; inhibition, % at 7.9 µM; 290,000 compounds, 0.17% hits; in the data active = inhibition above about 37%;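 note: 0% = vehicle and 100% = reference compound; higher means more ethidium bromide displaced from hairpin DNA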
TRPC4 block: TRPC4 (mouse) channel inhibition; Q9QUQ5; HEK293 TRPC4beta/mu-opioid, DAMGO-evoked Fluo4 calcium flux; stronger effect = lower value; B-score at 10 µM; 300,000 compounds, 0.39% hits; AID 2247;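 active = B-score over 3 SD under the library average, no early fluorescence shift, positive overall ratio signal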
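material = TRPC4beta/mu-opioid receptor HEK293 cell line | probe or stimulus = sequential submaximal and maximal DAMGO stimulation | compound dosing = one concentration per compound | measured by = Fluo4 Ca2+ flux fluorescence | evaluation = integrated fluorescence ratio relative to baseline, converted to per-well B score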
TRPC4 act: TRPC4 (mouse) channel activation | Q9QUQ5 | 310,000 compounds, 0.49% hits | B-score at 10 µM | AID 2237 | HEK293 TRPC4beta/mu-opioid, Fluo4 calcium fluorescence; stronger effect = higher value;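 active = B-score above 5 SD of library B-scores, and initial fluorescence ratio not above library mean plus 5 SD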;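 note: positive B-score marks a calcium rise read as TRPC4 activation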
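Test system: HEK293 cells stably co-expressing mouse TRPC4beta and mu-opioid receptor | Schedule: Fluo4 dye loading 45 min at room temperature, 110 s recording | Measured by: Kinetic Fluo4 calcium fluorescence, 5 s baseline at 1 Hz | Evaluation: B score of integrated ratio | Controls: Buffer (low) and maximal DAMGO (high)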
TRPC6 activator: activators of mouse TRPC6 channel; 310,000 compounds, 0.13% hits; B-score at 10 µM; HEK293-TRPC6 membrane potential dye fluorescence; stronger effect = higher value; Q61143;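 active = B-score of the integrated fluorescence ratio above library mean plus 3 SD, and starting fluorescence ratio within library mean plus 5 SD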;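 note: higher score means more depolarization so channel activation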
The depositor's hits bear a star; i = inactive; · = not tested or not shown.

SMILES	TRPC4 potent	TRPC6 inh	FID counter	TRPC4 block	TRPC4 act	TRPC6 activator
CC(C)c1c(O)nc(SCC(=O)N2CCCCC2)[nH]c1=O	10*	i	-3.4	i	i	i
COc1ccc(CCNC(=O)C(C)n2nc(C)c3c(C)n(-c4ccc(C)cc4)nc3c2=O)c(OC)c1 (configuration not stated)	i	i	-44.0	i	i	i
Cc1cc(C)c2ccc(Cl)cc2n1	i	i	-2.4	i	i	i
Cc1c(C(=O)NCC2CCCO2)oc2ccc(Br)cc12 (configuration not stated)	i	i	·	i	i	i
CCCCCc1ccc(OCCOCCn2c[n+](C)c3ccccc32)c(CCCCC)c1	i	i	37.1*	i	51*	i
CCOc1ccc(-c2nc(CSCC(=O)NC3CC3)c(C)o2)cc1	i	i	-33.8	i	i	i
CCCc1c(-c2ccc(O)cc2)nn(-c2ccc(O)cc2)c1-c1ccc(O)cc1	27*	i	·	i	i	i
CC(=O)Nc1ccc(/C=C/c2nc(-c3ccccc3O)n[nH]2)cc1	i	i	-8.8	i	i	i
CCCN(CC#CC(O)(c1ccccc1)c1cccnc1)CCC (configuration not stated)	i	i	-1.6	i	i	i
Cc1ccc(-c2nnc(N3CCC(C)CC3)c3ccccc23)cc1C	63*	i	-5.8	i	i	i
Cc1sc2nc(CSc3ccccc3)nc(NCCN(C)C)c2c1C	i	i	10.2	i	176*	i
Cc1ccc2[nH]c3c(c2c1)CN(C(=O)CN1c2ccc(F)cc2CCC1C)CC3 (configuration not stated)	i	i	-8.6	i	i	i
N#C/C(=C/c1ccc(N2CCCCC2)o1)C(=O)Nc1ccc(Cl)cc1	i	i	3.4	i	i	i
CCc1noc(C)c1C(=O)N1CCN(S(=O)(=O)c2cccs2)CC1	i	i	·	i	i	i
Cc1cccc(OCCCc2c(C)n[nH]c2C)c1	i	i	-3.7	-6*	i	i
CC1(c2ccc(OC(F)F)cc2)NC(=O)N(CC(=O)c2ccc3c(c2)OCO3)C1=O (configuration not stated)	i	i	·	i	62*	i
O=c1[nH]c(-[n+]2ccc3ccccc3c2)c(/C=N/N=C(\[O-])c2ccccc2)s1	i	i	-18.1	-6*	i	i
c1cnc(N2CCN(c3cnccn3)CC2)nc1	28*	i	-3.0	i	i	i
FC(F)C(F)(F)c1cc(-c2ccc(Cl)cc2)n[nH]1	i	i	-4.9	i	50*	i
COc1ccc(C(CNC(=O)c2cccc(Br)c2)N2CCCC2)cc1 (configuration not stated)	i	i	7.3	i	89*	i
Fc1ccc(-c2cc(C(F)(F)C(F)F)[nH]n2)cc1	i	i	-0.1	i	71*	i
CN(C)S(=O)(=O)N1CCN(C(=O)c2ccc3c(c2)OCO3)CC1	i	i	-2.5	i	i	i
Cc1ccc(S(=O)(=O)N2CCN(C(=O)CCc3nc4ccccc4c(=O)[nH]3)CC2)c(C)c1	i	i	·	i	i	i
COc1ccccc1N1CCN(c2cnccn2)CC1	i	i	-16.4	i	i	i
O=C(Nc1ccc(F)cc1)Nc1cc(S(=O)(=O)N2CCOCC2)ccc1N1CCCC1	39*	i	-9.6	i	i	i
SMILES	TRPC4 potent	TRPC6 inh	FID counter	TRPC4 block	TRPC4 act	TRPC6 activator
O=c1[nH]c(/C=C/c2ccc([N+](=O)[O-])cc2)c([N+](=O)[O-])c(=O)[nH]1	i	i	-2.1	i	i	i
CCCN1CCC(N(CCc2ccccc2)Cc2ccccc2)CC1	i	i	15.0	i	i	i
Cc1c(C(=O)N(CCC#N)c2ccccc2)sc2nc3n(c(=O)c12)CCCC3	i	i	-35.5	i	i	i
CC1CCCN(CCCNC(=O)CCn2nc(-c3ccccc3)ccc2=O)C1 (configuration not stated)	11*	i	13.5	i	i	i
CCCCC(=O)NNC(=S)NC(=O)c1ccc(C)cc1	i	i	-10.7	i	240*	i
CCCN1CCC(NC(=O)Cc2ccc(C)cc2)CC1	10*	i	-2.9	i	62*	i
CNc1oc(/C=C/c2cccc(OC)c2)nc1C#N	i	i	-5.5	i	i	i
COc1ccc(-c2cn3ccccc3n2)cc1[N+](=O)[O-]	i	i	2.5	i	i	i
CC(Oc1cccc(Cl)c1)C(=O)Nc1cc(S(=O)(=O)N2CCOCC2)ccc1N1CCCCC1 (configuration not stated)	i	i	·	i	i	i
CC(C)OCCCNc1nc(-c2ccccc2)nc2ccccc12	i	i	4.2	i	i	i
COc1ccc(CCn2c(N)c(C#N)c3nc4ccccc4nc32)cc1OC	i	i	-7.3	-6*	i	i
S=C(NCCc1ccccn1)Nc1ccccc1Cl	i	i	-0.5	i	i	i
Cn1c(-c2cccc3ccccc23)n[nH]c1=S	i	i	-7.1	i	102*	i
Cn1c(CN2CCN(c3cccc(Cl)c3)CC2)nc2ccccc21	i	i	-23.2	i	84*	i
Cc1cccc(Cc2c(C)nc3c(C(=O)NCc4ccco4)cnn3c2C)c1	97*	i	-10.1	i	i	i
Cc1cc(NC(=O)CCC(=O)N(Cc2ccc(F)cc2)C(C(=O)NC2CCCC2)c2ccco2)no1 (configuration not stated)	i	i	-47.3	i	i	i
c1ccc(C2(CN3CCNC[C@H]3Cc3cccc4ccccc34)CC2)cc1	i	i	·	i	84*	i
COc1ccccc1CNS(=O)(=O)c1ccc2c(c1)CC(=O)N2C	i	i	-15.2	i	i	i
Cc1sc2ncnc(NCC(c3ccccc3)N(C)C)c2c1C (configuration not stated)	i	i	1.3	i	218*	i
Cc1cccc(OCCOCCN2CCNCC2)c1C	i	i	10.9	i	133*	i
Nc1ccc(O)c(-c2nc3ccccc3s2)c1	i	i	-2.8	i	i	i
CC(C)(C)CN1CCNC[C@H]1Cc1cccc2ccccc12	i	i	·	i	i	i
CN1CCN(CC(=O)Nc2ccccc2Oc2ccccc2)CC1	i	i	4.3	i	i	i
